# Assay results collected from several papers.
# Target: RAC-beta serine/threonine-protein kinase (AKT2, Homo sapiens, UniProt P31751)
SMILES,test,conditions,measurement,result
COc1ncccc1-c1cnn2ccc(N3CCN(C(=O)OC(C)C)CC3)nc12,"binding, competition with immobilised ligand",1 µM,remaining binding,98%
C#Cc1n[nH]c2c(-c3cn(C(C)c4ccccn4)c(=O)[nH]c3=O)cc(F)cc12 (centres unmarked),"enzyme activity, inhibitor",1 µM,inhibition,2%
Cn1cncc1[C@@](O)(COc1ccc(C#N)cc1-c1ccc(OC(F)(F)F)cc1)c1ccc(C#N)cc1,"cell-free assay, competition with immobilised ligand",1 µM,remaining binding,78%
Cn1cc(-c2cccc(N3CCc4c(sc5c4CC(C)(C)C5)C3=O)c2CO)cc(Nc2ccncn2)c1=O,"enzyme activity, inhibitor",1 µM,inhibition,2%
O=c1[nH]c2ccccc2n1C1CCN(Cc2ccc(-c3[nH]c4cc5ncnc5cc4nc3-c3ccccc3)cc2)CC1,cell-free assay,0.5 µM,remaining signal,96.8%
Nc1ncc(-c2nc(N3CCOCC3)nc(N3CCOCC3)n2)c(C(F)F)n1,"binding, competition with immobilised ligand",10 µM,remaining binding,100%
COc1cc(Nc2ncc(F)c(Nc3ccc4c(n3)NC(=O)C(C)(C)O4)n2)cc(OC)c1OC,binding,10 µM,inhibition,0%
CC(C)(C)c1cc(C=C(C#N)C#N)cc(Br)c1O,"enzyme activity, inhibitor",0.5 µM,remaining activity,97.7%
Cn1cc(-c2cc(F)cc(N3CCn4c(cc5c4CCCC5)C3=O)c2CO)cc(Nc2ccc(N3CCN(C4COC4)CC3)cn2)c1=O,"enzyme activity, inhibitor",0.1 µM,inhibition,9%
N#CC1(c2ccccn2)CCN(Cc2cc(C(=O)O)c(=O)n3ccccc23)CC1,"cell-free assay, competition with immobilised ligand",1 µM,remaining binding,73%
Cc1nn(C)cc1-c1nc2c(N3CCN(Cc4ccc(Cl)cc4)CC3)c(Cl)cnc2[nH]1,"binding, competition with immobilised ligand",1 µM,remaining binding,100%
